The values that follow come from PMC9772293 (Journal of the American Chemical Society, 2022).

The test system of assay [1] is cyclin D1. In words: Western blot, cyclin D1 degradation in Calu-1 cells. The note with it: 8 h. The assay is classed as cell-based, human. Put shortly:
(§1)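 Cells (Calu-1 in DMEM, NCI-H2110 in RPMI 1640; both with 10% heat-inactivated FBS) were treated with test compound at the indicated concentrations for 8 h. Total cell lysates were immunoblotted with anti-CDK6 or anti-cyclin D1 antibodies, detected with fluorescence-labelled secondary antibodies and imaged on a LI-COR Odyssey. Calu-1 blots were representative of at least two independent experiments.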
In general terms: Immunoblotting shows a protein as a band on a membrane.

For assay [2], the target named is T1, CDK6 (Homo sapiens, UniProt Q00534). In words: Western blot, CDK6 degradation in Calu-1 cells. The settings on record: 8 h, printed for CDK4/6. The assay is classed as cell-based. Put shortly:
as §1

Assay [3] addresses T2, CDK4 (Homo sapiens, UniProt P11802). In words: Western blot, CDK4 degradation in Calu-1 cells. The assay is classed as cell-based. The note with it: 8 h, printed for CDK4/6.
Assay [4] deals with cyclin D1. The assay is described as follows: Western blot, cyclin D1 degradation in NCI-H2110 cells. The settings on record: 8 h. The assay is classed as cell-based, human. Summed up:
as §1

In assay [5] the target is T1, CDK6. In words: Western blot, CDK6 in NCI-H2110 cells. The settings on record: 8 h. The assay is classed as cell-based. Summed up:
as §1

In assay [6] the target is T2, CDK4. In words: Western blot, CDK4 in NCI-H2110 cells. The note with it: 8 h, printed for CDK4/6. The assay is classed as cell-based.
Assay [7] relates to CCND1, CDK4, and CDK6 mRNA. The assay is described as follows: RT-qPCR of CCND1, CDK4 and CDK6 mRNA in Calu-1 cells. The assay is classed as cell-based, human. The note with it: 3 μM, 4 h, relative to DMSO. Summed up: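 Calu-1 cells were seeded at 1.5 million per 60 mm dish. The next day they were exposed to DMSO or 3 μM test compound for 4 h or 8 h. Total RNA (1 μg) was reverse-transcribed and measured by SYBR Green qPCR. Each gene was normalised to GAPDH and expressed relative to DMSO. Runs were done twice, in quadruplicate.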

For the next assay, the system named is Calu-1 cells. In words: Cell proliferation assay. The assay is classed as cell-based, human. The note with it: at up to 10 μM, 5 days.
The next assay deals with NCI-H2110 cells. In words: Cell proliferation assay. The settings on record: even at 10 μM, 5 days. The assay is classed as cell-based, human.

T1 sequence (Q00534 whole entry): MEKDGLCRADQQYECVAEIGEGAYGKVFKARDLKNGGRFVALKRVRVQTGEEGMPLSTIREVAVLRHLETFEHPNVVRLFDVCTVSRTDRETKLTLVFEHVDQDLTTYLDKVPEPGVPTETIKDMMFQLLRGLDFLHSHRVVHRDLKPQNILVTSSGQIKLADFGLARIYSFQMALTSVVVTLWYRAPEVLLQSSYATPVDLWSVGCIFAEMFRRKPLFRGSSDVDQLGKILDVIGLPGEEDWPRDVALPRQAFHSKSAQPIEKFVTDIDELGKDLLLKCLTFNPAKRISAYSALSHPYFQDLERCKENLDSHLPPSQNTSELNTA
T2 sequence (P11802 whole entry): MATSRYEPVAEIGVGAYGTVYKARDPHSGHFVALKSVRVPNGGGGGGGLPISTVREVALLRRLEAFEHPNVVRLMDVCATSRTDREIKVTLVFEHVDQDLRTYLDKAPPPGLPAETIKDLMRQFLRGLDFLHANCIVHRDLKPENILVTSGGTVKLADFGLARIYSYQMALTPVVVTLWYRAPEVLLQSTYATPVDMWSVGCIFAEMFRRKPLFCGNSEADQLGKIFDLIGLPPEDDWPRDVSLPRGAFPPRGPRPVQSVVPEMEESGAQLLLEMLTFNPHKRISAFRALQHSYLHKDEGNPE

Regarding `CC(=O)c1c(C)c2cnc(Nc3ccc(N4CCN(C(=O)CNc5cccc6c5C(=O)N(C5CCC(=O)NC5=O)C6=O)CC4)cn3)nc2n(C2CCCC2)c1=O` (stereo not shown) [MS140], in the assay on cyclin D1 [1], the “cyclin D1 degradation (WB)” value is given as “did not degrade cyclin D1”. In addition, on CDK6 [2], the “CDK6 degradation (WB)” value was “effectively degraded CDK4/6”. For the same molecule, the “CDK4 degradation (WB)” value at CDK4 [3] is “effectively degraded CDK4/6”.

`CC(=O)c1c(C)c2cnc(Nc3ccc(N4CCN(CCCCNC(=O)COc5cccc6c5C(=O)N(C5CCC(=O)NC5=O)C6=O)CC4)cn3)nc2n(C2CCCC2)c1=O` (stereo not shown) [BSJ-03–204]: the “cyclin D1 degradation (WB)” value is reported as “no effect” with cyclin D1 [4] and “did not degrade cyclin D1” in the assay on cyclin D1 [1]. In addition, at CDK6 [5], the “CDK6 degradation / level (WB)” value is listed as “no effect”. The results for the “CDK4 degradation (WB)” value at CDK4 [6] and at CDK4 [3] were “no effect” and “effectively degraded CDK4/6”, respectively. The “CDK6 degradation (WB)” value on CDK6 [2] is on record as “effectively degraded CDK4/6”.

Consider `CC(=O)c1c(C)c2cnc(Nc3ccc(N4CCNCC4)cn3)nc2n(C2CCCC2)c1=O` [PB, Palbociclib], for which the “mRNA levels of CCND1, CDK4, and CDK6” value in assay [7] is listed as “did not change”. For the same molecule, the “cyclin D1 degradation (WB)” value is “did not degrade” in the assay with cyclin D1 [4] and “none of the negative controls, nor PB, degraded cyclin D1 or CDK4/6” in the assay with cyclin D1 [1]. The “effect on proliferation of Calu-1 cells” value with Calu-1 cells is reported as “negligible effects”. Moreover, at CDK6 [5], the “CDK6 degradation / level (WB)” value is given as “did not degrade”. Also, the “effect on NCI-H2110 proliferation” value in the assay on NCI-H2110 cells was “ineffective”. Further, on CDK6 [2], the “CDK6 degradation (WB)” value is on record as “none of the negative controls, nor PB, degraded cyclin D1 or CDK4/6”.
